Source: ChEMBL document CHEMBL1122497, “A polymeric drug for treatment of inflammatory bowel disease” (1983)
Values joined by “and” are separate entries in the source; they are usually repeats but may differ in a detail not shown here. Identical values can stand only once.

Assays:
[1] = species: Cavia porcellus; assay: Tested for mean score after quantitative histological evaluation result in guinea pig; format: functional; set-up: scale not given here
How it was run: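 Carrageenan colitis in male Hartley guinea pigs: 3 days of twice-daily gavage, then 5 wt % degraded carrageenan drinking water for 24 days with dosing continued. All animals, including early deaths, were scored histologically, reviewed blind by two evaluators. Total points per group were averaged and compared with untreated controls by Student's t test.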

[2] = species: Cavia porcellus; assay: Tested for cecal ulceration in diarrhea at 60 umol concentration of compound; format: functional
How it was run: (§1)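 Male Hartley guinea pigs (242-265 g), groups of 20, were gavaged twice daily with agent solutions or suspensions for 3 days. Then 5 wt % sterile degraded carrageenan was given as the sole drinking fluid, with dosing continued. Diarrhea was checked twice daily, body weight every 3 days, and necropsy done after 24 days of carrageenan.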

[3] = species: Cavia porcellus; assay: Tested for cecal ulceration in necropsy at 60 umol concentration of compound; format: functional; how it was run: as §1
[4] = species: Cavia porcellus; assay: Tested for cecal ulceration with mortality at 60 umol concentration of compound; format: functional
How it was run: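 Male Hartley guinea pigs (242-265 g, groups of 20) gavaged twice daily with 60 µmol doses as solution or suspension for 3 days. They were then given 5 wt % sterile degraded carrageenan as sole drinking fluid while dosing continued. Diarrhoea was checked twice daily and weight every 3 days. The study ended after 24 days of carrageenan, with necropsy and blind histology scored against untreated controls (Student's t test).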

[5] = species: Cavia porcellus; assay: Tested for weight loss in guinea pig at 60 umol concentration of compound; format: functional; how it was run: as §1
[6] = test system: Rattus norvegicus; assay: Tested for peak serum concentration in feces after mean oral administered dose in rat; format: functional
How it was run: (§2)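 Nonfasted female Sim:(SD)fBr rats (200-300 g), acclimated 72 h in metabolism cages, got a single oral dose (20 mg polymer or 16 mg SASP) as aqueous solution or suspension. Blood, urine and feces were collected to 96 h. Samples were β-glucuronidase-treated (37 °C, 18 h), acetylated, extracted and read fluorimetrically (ex 295, em 460 nm) against N-Ac-ASA standards.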

[7] = test system: Rattus norvegicus; assay: Tested for peak serum concentration in feces after oral administered dose in rat 4; format: functional; how it was run: as §2
[8] = test system: Rattus norvegicus; assay: Tested for peak serum concentration in feces after oral administered dose in rat 5; format: functional
How it was run: (§3)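 Nonfasted female Sim:(SD)fBr rats (200-300 g), acclimated 72 h to metabolism cages, got one oral dose as aqueous solution or suspension. Blood, urine and feces were collected to 96 h. Samples were hydrolysed with β-glucuronidase (pH 6.9, 37 °C, 18 h), acetylated, extracted with 4-methyl-2-pentanone and back-extracted into pH 6.0 buffer. Total 5-ASA plus metabolites were read fluorimetrically (ex 295, em 460 nm) against N-Ac-ASA standards.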

[9] = test system: Rattus norvegicus; assay: Tested for peak serum concentration in urine after mean oral administered dose in rat; format: functional; how it was run: as §2
[10] = test system: Rattus norvegicus; assay: Tested for peak serum concentration in urine after oral administered dose in rat 4; format: functional; how it was run: as §2
[11] = test system: Rattus norvegicus; assay: Tested for peak serum concentration in urine after oral administered dose in rat 5; format: functional; how it was run: as §2
[12] = test system: Rattus norvegicus; assay: Tested for peak serum concentration in urine after oral administered dose in rat 6; format: functional; how it was run: as §2
[13] = test system: Rattus norvegicus; assay: Tested for total administered dose in rat 4; format: functional; how it was run: as §3
[14] = test system: Rattus norvegicus; assay: Tested for total administered dose in rat 5; format: functional; how it was run: as §2
[15] = test system: Rattus norvegicus; assay: (§4) Tested for peak serum concentration in feces after oral administered dose in rat 6; format: functional; how it was run: as §3
[16] = test system: Rattus norvegicus; assay: as §4; format: functional; how it was run: as §2; remark: listed apart in the source
[17] = species: Rattus norvegicus; assay: Tested for peak serum concentration in rat 4; format: functional, organism-based; how it was run: as §2
[18] = species: Rattus norvegicus; assay: Tested for peak serum concentration in rat 5; format: functional, organism-based; how it was run: as §2
[19] = species: Rattus norvegicus; assay: Tested for peak serum concentration in rat; format: functional, organism-based; how it was run: as §2
[20] = species: Rattus norvegicus; assay: Tested for peak serum concentration in rat 6; format: functional, organism-based; how it was run: as §2
[21] = test system: Rattus norvegicus; assay: Tested for peak serum concentration in feces after oral administered dose in rat 1; format: functional; how it was run: as §2
[22] = test system: Rattus norvegicus; assay: Tested for peak serum concentration in feces after oral administered dose in rat 2; format: functional; how it was run: as §2
[23] = test system: Rattus norvegicus; assay: (§5) Tested for peak serum concentration in feces after oral administered dose in rat 3; format: functional; how it was run: as §2
[24] = test system: Rattus norvegicus; assay: Tested for peak serum concentration in urine after oral administered dose in rat 1; format: functional; how it was run: as §2
[25] = test system: Rattus norvegicus; assay: Tested for peak serum concentration in urine after oral administered dose in rat 2; format: functional; how it was run: as §2
[26] = test system: Rattus norvegicus; assay: Tested for peak serum concentration in urine after oral administered dose in rat 3; format: functional; how it was run: as §2
[27] = test system: Rattus norvegicus; assay: Tested for total administered dose in rat 1; format: functional; how it was run: as §2
[28] = test system: Rattus norvegicus; assay: Tested for total administered dose in rat 2; format: functional; how it was run: as §2
[29] = test system: Rattus norvegicus; assay: as §5; format: functional; how it was run: as §2; remark: listed apart in the source

Row | Compound | Mean score [1] | Incidence [2] [%] | Incidence [3] [%] | Incidence [4] [%] | Weight loss [5] [g] | Percent of oral dose recovered in feces [6] | Dose [9] [%] | further results
1 | Nc1ccc(O)c(C(=O)O)c1 [MESALAMINE] | 2.4 | 83 | 83 | 28 | 12 | – | – | –
2 | O=C(O)c1cc(/N=N/c2ccc(S(=O)(=O)Nc3ccccn3)cc2)ccc1O [SULFASALAZINE] | 2.68 | 100 | 90 | 40 | 44 | 11% and 14.7% | 3.7 | Dose [7]: 7.7%; Dose [8]: 14%; Dose [10]: 3%; Dose [11]: 3.2%; Dose [12]: 5%; Dose [13]: 10.7%; Dose [14]: 17.2%; Dose [15]: 11.4%; Dose [16]: 16.4%
3 | O=C(O)c1cc(/N=N/c2ccc(S(=O)(=O)Nc3ccccn3)cc2)ccc1O | – | – | – | – | – | – | – | Concentration [17]: 7.9 nM ml-1; Concentration [18]: 4 nM ml-1; Concentration [19]: 2.5 nM ml-1 and 5.6 nM ml-1; Concentration [20]: 4.8 nM ml-1
4 | Nc1ccc(S(=O)(=O)Nc2ccccn2)cc1 [SULFAPYRIDINE] | 3.11 | 80 | 90 | 15 | 17 | – | – | –
5 | O=C([O-])c1cc(/N=N/c2ccc(S(=O)(=O)Nc3ccccn3)cc2)ccc1O.[Na+] [POLYMER OF SULFASALAZINE] | 2.16 | 85 | 85 | 25 | 37 | 12.3% and 20.2% | 8 | Dose [21]: 5.3%; Dose [22]: 9.4%; Dose [23]: 29.7%; Dose [24]: 6.7%; Dose [25]: 9.5%; Dose [26]: 7.7%; Dose [27]: 12%; Dose [28]: 18.9%; Dose [29]: 22%
